ChEMBL document CHEMBL5058577, “EUbOPEN Chemogenomics Library 2 (Multiplex)” (2022)

Tested on: HEK-293T
Assay: Multiplex assay against HEK293T
Type: toxicity, cell-based
Conditions: human
How it was run: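 At seeding, live cells were stained with Hoechst33342, BioTracker Green Microtubule Cytoskeleton Dye, MitoTracker Red and Annexin V Alexa Fluor 680. After compound addition they were imaged on a CQ1 microscope at 37°C and 5% CO2, and CellPathfinder machine-learning gating sorted them into Hoechst high-intensity objects or normal cells, with normal cells further split into healthy, pyknosed or fragmented nuclei and pyknosed cells into mitotic or apoptotic. Tubulin, mitochondrial-mass and membrane-permeability phenotypes are given as per cents of cells with healthy nuclei.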

[1] = 12 h, 1 µM, compound concentration 1 uM, replicate 1
[2] = 12 h, 1 µM, compound concentration 1 uM, replicate 2
[3] = 12 h, 10 µM, compound concentration 10 uM, replicate 1
[4] = 12 h, 10 µM, compound concentration 10 uM, replicate 2
[5] = 24 h, 1 µM, compound concentration 1 uM, replicate 1
[6] = 24 h, 1 µM, compound concentration 1 uM, replicate 2
[7] = 24 h, 10 µM, compound concentration 10 uM, replicate 1
[8] = 24 h, 10 µM, compound concentration 10 uM, replicate 2
[9] = 48 h, 1 µM, compound concentration 1 uM, replicate 1
[10] = 48 h, 1 µM, compound concentration 1 uM, replicate 2
[11] = 48 h, 10 µM, compound concentration 10 uM, replicate 1
[12] = 48 h, 10 µM, compound concentration 10 uM, replicate 2

CCc1nn2c(C)cc(C)nc2c1Cc1ccc(-c2nnc(C3CCNCC3)o2)cc1
Population Apoptotic (%) [1]: 35% | Population Fragmented Nuclei (%) [1]: 9% | Population Healthy Nuclei (%) [1]: 80% | Population Hoechst High Intensity Objects (%) [1]: 7% | Population Membrane Permeable-Phenotype (%) [1]: 0% | Population Mitochondria Different-Phenotype (%) [1]: 54% | Population Mitotic Cells (%) [1]: 64% | Population Normal (%) [1]: 92% | Population Pyknosed Nuclei (%) [1]: 10% | Population Tubulin-Different-Phenotype (%) [1]: 37% | Total Cell Count [1]: 401 | Population Apoptotic (%) [2]: 51% | Population Fragmented Nuclei (%) [2]: 7% | Population Healthy Nuclei (%) [2]: 78% | Population Hoechst High Intensity Objects (%) [2]: 5% | Population Mitochondria Different-Phenotype (%) [2]: 62% | Population Mitotic Cells (%) [2]: 48% | Population Normal (%) [2]: 94% | Population Pyknosed Nuclei (%) [2]: 13% | Population Tubulin-Different-Phenotype (%) [2]: 19% | Total Cell Count [2]: 395 | Population Apoptotic (%) [3]: 63% | Population Fragmented Nuclei (%) [3]: 6% | Population Healthy Nuclei (%) [3]: 68% | Population Hoechst High Intensity Objects (%) [3]: 11% | Population Membrane Permeable-Phenotype (%) [3]: 0% | Population Mitochondria Different-Phenotype (%) [3]: 85% | Population Mitotic Cells (%) [3]: 36% | Population Normal (%) [3]: 88% | Population Pyknosed Nuclei (%) [3]: 25% | Population Tubulin-Different-Phenotype (%) [3]: 65% | Total Cell Count [3]: 319 | Population Apoptotic (%) [4]: 56% | Population Fragmented Nuclei (%) [4]: 4% | Population Healthy Nuclei (%) [4]: 78% | Population Hoechst High Intensity Objects (%) [4]: 12% | Population Mitochondria Different-Phenotype (%) [4]: 86% | Population Mitotic Cells (%) [4]: 43% | Population Normal (%) [4]: 87% | Population Pyknosed Nuclei (%) [4]: 17% | Population Tubulin-Different-Phenotype (%) [4]: 48% | Total Cell Count [4]: 293 | Population Apoptotic (%) [5]: 44% | Population Fragmented Nuclei (%) [5]: 10% | Population Healthy Nuclei (%) [5]: 76% | Population Hoechst High Intensity Objects (%) [5]: 4% | Population Membrane Permeable-Phenotype (%) [5]: 0% | Population Mitochondria Different-Phenotype (%) [5]: 36% | Population Mitotic Cells (%) [5]: 55% | Population Normal (%) [5]: 95% | Population Pyknosed Nuclei (%) [5]: 13% | Population Tubulin-Different-Phenotype (%) [5]: 23% | Total Cell Count [5]: 529 | Population Apoptotic (%) [6]: 34% | Population Fragmented Nuclei (%) [6]: 7% | Population Healthy Nuclei (%) [6]: 78% | Population Hoechst High Intensity Objects (%) [6]: 5% | Population Mitochondria Different-Phenotype (%) [6]: 50% | Population Mitotic Cells (%) [6]: 65% | Population Normal (%) [6]: 94% | Population Tubulin-Different-Phenotype (%) [6]: 19% | Total Cell Count [6]: 542 | Population Apoptotic (%) [7]: 69% | Population Fragmented Nuclei (%) [7]: 11% | Population Healthy Nuclei (%) [7]: 72% | Population Hoechst High Intensity Objects (%) [7]: 5% | Population Membrane Permeable-Phenotype (%) [7]: 0% | Population Mitochondria Different-Phenotype (%) [7]: 73% | Population Mitotic Cells (%) [7]: 30% | Population Normal (%) [7]: 94% | Population Pyknosed Nuclei (%) [7]: 15% | Population Tubulin-Different-Phenotype (%) [7]: 50% | Total Cell Count [7]: 448 | Population Apoptotic (%) [8]: 41% | Population Fragmented Nuclei (%) [8]: 10% | Population Healthy Nuclei (%) [8]: 77% | Population Hoechst High Intensity Objects (%) [8]: 7% | Population Mitochondria Different-Phenotype (%) [8]: 78% | Population Mitotic Cells (%) [8]: 58% | Population Normal (%) [8]: 92% | Population Pyknosed Nuclei (%) [8]: 11% | Population Tubulin-Different-Phenotype (%) [8]: 45% | Total Cell Count [8]: 389 | Population Apoptotic (%) [9]: 28% | Population Fragmented Nuclei (%) [9]: 12% | Population Healthy Nuclei (%) [9]: 79% | Population Hoechst High Intensity Objects (%) [9]: 2% | Population Membrane Permeable-Phenotype (%) [9]: 0% | Population Mitochondria Different-Phenotype (%) [9]: 25% | Population Mitotic Cells (%) [9]: 71% | Population Normal (%) [9]: 97% | Population Pyknosed Nuclei (%) [9]: 8% | Population Tubulin-Different-Phenotype (%) [9]: 15% | Total Cell Count [9]: 842 | Population Apoptotic (%) [10]: 32% | Population Fragmented Nuclei (%) [10]: 11% | Population Healthy Nuclei (%) [10]: 83% | Population Hoechst High Intensity Objects (%) [10]: 5% | Population Mitochondria Different-Phenotype (%) [10]: 24% | Population Mitotic Cells (%) [10]: 67% | Population Normal (%) [10]: 94% | Population Pyknosed Nuclei (%) [10]: 5% | Population Tubulin-Different-Phenotype (%) [10]: 10% | Total Cell Count [10]: 829 | Population Apoptotic (%) [11]: 54% | Population Fragmented Nuclei (%) [11]: 14% | Population Healthy Nuclei (%) [11]: 72% | Population Hoechst High Intensity Objects (%) [11]: 4% | Population Membrane Permeable-Phenotype (%) [11]: 0% | Population Mitochondria Different-Phenotype (%) [11]: 59% | Population Mitotic Cells (%) [11]: 45% | Population Normal (%) [11]: 95% | Population Pyknosed Nuclei (%) [11]: 13% | Population Tubulin-Different-Phenotype (%) [11]: 32% | Total Cell Count [11]: 517 | Population Apoptotic (%) [12]: 50% | Population Fragmented Nuclei (%) [12]: 12% | Population Healthy Nuclei (%) [12]: 80% | Population Hoechst High Intensity Objects (%) [12]: 3% | Population Mitochondria Different-Phenotype (%) [12]: 56% | Population Mitotic Cells (%) [12]: 50% | Population Normal (%) [12]: 96% | Population Pyknosed Nuclei (%) [12]: 6% | Population Tubulin-Different-Phenotype (%) [12]: 26% | Total Cell Count [12]: 607
